Calls of active or inactive are those of the source. No cut-off for these calls is given here.
Experiments:
[1] = molecular target: T1, P2Y purinoceptor 4 (Homo sapiens, UniProt P51582); assay: Agonist activity at human recombinant P2Y4 receptor expressed in human 1321N1 cells assessed as [3H]inositol phosphate production at 10 uM after 30 mins by scintillation proximity assay; assay type: functional, cell-based
[2] = molecular target: T2, P2Y purinoceptor 6 (Homo sapiens, UniProt Q15077); assay: Agonist activity at human recombinant P2Y6 receptor expressed in human 1321N1 cells assessed as [3H]inositol phosphate production at 10 uM after 30 mins by scintillation proximity assay; assay type: functional, cell-based
[3] = molecular target: T3, P2Y purinoceptor 2 (Homo sapiens, UniProt P41231); assay: Agonist activity at human recombinant P2Y2 receptor expressed in human 1321N1 cells assessed as [3H]inositol phosphate production after 30 mins by scintillation proximity assay; assay type: functional, cell-based
Outline: (§1)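 Stable 1321N1 human astrocytoma lines expressing human P2Y2, P2Y4 or P2Y6 were seeded at 20,000 cells/well two days ahead. Cells were then challenged with agonist in HEPES pH 7.3/HBSS containing LiCl for 30 min at 37°C. The reaction was stopped with ice-cold 50 mM formic acid and [3H]inositol phosphates were read by SPA.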

[4] = molecular target: T1, P2Y purinoceptor 4; assay: Agonist activity at human recombinant P2Y4 receptor expressed in human 1321N1 cells assessed as [3H]inositol phosphate production after 30 mins by scintillation proximity assay; assay type: functional, cell-based
Outline: as §1, with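 “ahead. They were labelled for 16 h with 1.0 μCi myo-[3H]inositol in serum-free, inositol-free DMEM.” for “ahead.”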

[5] = molecular target: T2, P2Y purinoceptor 6; assay: Agonist activity at human recombinant P2Y6 receptor expressed in human 1321N1 cells assessed as [3H]inositol phosphate production after 30 mins by scintillation proximity assay; assay type: functional, cell-based
Outline: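 1321N1 astrocytoma cells stably expressing human P2Y6, seeded 2 days ahead and labelled 16 h with myo-[3H]inositol in serum-free inositol-free DMEM. Agonist added as five-fold concentrate in HEPES pH 7.3/HBSS with 50 mM LiCl, 30 min at 37°C. Stopped with ice-cold 50 mM formic acid. EC50 from four-parameter logistic fit; triplicates, three to six experiments; UDP reference curve.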

[6] = molecular target: T3, P2Y purinoceptor 2; assay: Agonist activity at human recombinant P2Y2 receptor expressed in human 1321N1 cells assessed as [3H]inositol phosphate production at 10 uM after 30 mins by scintillation proximity assay; assay type: functional, cell-based
[7] = molecular target: T3, P2Y purinoceptor 2; assay: Ratio of EC50 for human recombinant P2Y2 receptor expressed in human 1321N1 cells to EC50 for human recombinant P2Y4 receptor expressed in human 1321N1 cells; assay type: cell-based
[8] = system: 1321-N1; assay: Ratio of EC50 for human recombinant P2Y6 receptor expressed in human 1321N1 cells to EC50 for human recombinant P2Y4 receptor expressed in human 1321N1 cells; assay type: cell-based
[9] = molecular target: T1, P2Y purinoceptor 4; assay: Agonist activity at human P2Y4; assay type: functional
[10] = system: Oocyte; assay: Ratio of EC50 for rat P2Y2 expressed in Xenopus oocytes to EC50 for rat P2Y4 expressed in Xenopus oocytes; assay type: cell-based
[11] = Ratio of EC50 for P2Y4 to EC50 for P2Y2
[12] = Ratio of EC50 for P2Y6 to EC50 for P2Y2
[13] = molecular target: T3, P2Y purinoceptor 2; assay: Agonist activity at human P2Y2; assay type: functional

T1 sequence (P51582 whole entry): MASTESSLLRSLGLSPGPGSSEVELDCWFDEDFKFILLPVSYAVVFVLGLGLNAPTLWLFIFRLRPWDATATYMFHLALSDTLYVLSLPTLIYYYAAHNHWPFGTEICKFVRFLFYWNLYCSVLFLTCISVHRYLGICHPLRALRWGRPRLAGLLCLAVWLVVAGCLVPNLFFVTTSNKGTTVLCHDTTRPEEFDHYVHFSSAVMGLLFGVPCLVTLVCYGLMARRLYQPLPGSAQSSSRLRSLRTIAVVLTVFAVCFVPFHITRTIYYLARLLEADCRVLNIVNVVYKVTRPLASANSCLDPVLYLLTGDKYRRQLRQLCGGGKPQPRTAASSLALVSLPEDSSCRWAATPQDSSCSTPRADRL
T2 sequence (Q15077 whole entry): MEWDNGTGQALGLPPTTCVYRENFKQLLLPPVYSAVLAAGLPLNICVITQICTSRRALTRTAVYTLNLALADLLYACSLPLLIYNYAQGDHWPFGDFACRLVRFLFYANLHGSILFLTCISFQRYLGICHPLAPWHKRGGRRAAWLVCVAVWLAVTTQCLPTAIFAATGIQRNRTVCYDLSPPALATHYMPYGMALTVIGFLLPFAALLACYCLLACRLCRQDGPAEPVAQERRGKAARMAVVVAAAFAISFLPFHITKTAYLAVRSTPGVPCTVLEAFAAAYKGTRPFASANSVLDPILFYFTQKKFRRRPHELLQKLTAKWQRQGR
T3 sequence (P41231 whole entry): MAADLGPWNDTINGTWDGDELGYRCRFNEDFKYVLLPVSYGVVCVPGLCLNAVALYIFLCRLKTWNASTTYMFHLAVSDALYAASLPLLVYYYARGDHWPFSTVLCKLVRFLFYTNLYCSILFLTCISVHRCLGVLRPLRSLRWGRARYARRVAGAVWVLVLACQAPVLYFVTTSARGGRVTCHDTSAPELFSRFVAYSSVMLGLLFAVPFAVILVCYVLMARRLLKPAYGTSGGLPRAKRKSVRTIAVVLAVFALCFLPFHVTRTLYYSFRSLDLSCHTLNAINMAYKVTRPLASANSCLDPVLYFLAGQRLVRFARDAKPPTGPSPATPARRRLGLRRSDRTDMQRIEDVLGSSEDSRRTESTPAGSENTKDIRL

Row | SMILES | Activity [2] | EC50 [3] | EC50 [4] | EC50 [5] | also measured
1 | O=c1ccn([C@@H]2O[C@H](COP(=O)(O)OP(=O)(O)C(Cl)(Cl)P(=O)(O)O)[C@@H](O)[C@H]2O)c(=S)[nH]1 | inactive | – | – | – | Activity [1]: inactive
2 | O=c1ccn([C@@H]2O[C@H](COP(=O)(O)OP(=O)(O)OP(=O)(O)O)[C@@H](O)[C@H]2O)c(=O)[nH]1 [URIDINE TRIPHOSPHATE] | – | 55 nM | 80 nM | – | –
3 | O=c1ccn([C@@H]2O[C@H](COP(=O)(O)OP(=O)(O)OP(=O)(O)OP(=O)(O)Oc3ccccc3)[C@@H](O)[C@H]2O)c(=O)[nH]1 | inactive | 2760 nM | – | – | Activity [1]: inactive
4 | O=c1ccn([C@@H]2O[C@H](COP(=O)(O)OP(=O)(O)C(Cl)(Cl)P(=O)(O)OP(=O)(O)O[C@H]3O[C@H](CO)[C@@H](O)[C@H](O)[C@H]3O)[C@@H](O)[C@H]2O)c(=O)[nH]1 | inactive | – | – | – | Activity [6]: < 50%; Activity [1]: inactive
5 | O=c1ccn([C@@H]2O[C@H](COP(=O)(O)OP(=O)(O)OP(=O)(O)OP(=O)(O)O[C@H]3O[C@H](CO)[C@H](O)[C@H](O)[C@H]3O)[C@@H](O)[C@H]2O)c(=O)[nH]1 | – | 940 nM | – | – | –
6 | O=c1[nH]/c(=N\OCCc2ccccc2)ccn1[C@@H]1O[C@H](COP(=O)(O)OP(=O)(O)OP(=O)(O)O)[C@@H](O)[C@H]1O | – | – | – | – | Ratio EC50 [7]: 16; Ratio EC50 [8]: 17
7 | O=c1ccn([C@@H]2O[C@H](COP(=O)(O)OP(=O)(O)OP(=O)(O)OP(=O)(O)Oc3cccc([N+](=O)[O-])c3)[C@@H](O)[C@H]2O)c(=O)[nH]1 | < 50% | 3330 nM | 2540 nM | – | –
8 | O=c1ccn([C@@H]2O[C@H](COP(=O)(O)OP(=O)(O)OP(=O)(O)OP(=O)(O)OC[C@H]3O[C@@H](n4ccc(=O)[nH]c4=O)[C@H](O)[C@@H]3O)[C@@H](O)[C@H]2O)c(=O)[nH]1 [DIQUAFOSOL TETRASODIUM] | – | – | – | – | EC50 [9]: 870 nM
9 | O=c1ccn([C@@H]2O[C@H](COP(=O)(O)OP(=O)(O)OP(=O)(O)OP(=O)(O)O)[C@@H](O)[C@H]2O)c(=O)[nH]1 | – | 3900 nM | 7300 nM | – | –
10 | O=c1[nH]/c(=N\OCCCc2ccccc2)ccn1[C@@H]1O[C@H](COP(=O)(O)OP(=O)(O)OP(=O)(O)O)[C@@H](O)[C@H]1O | – | – | – | – | Ratio EC50 [7]: 28; Ratio EC50 [8]: 32
11 | O=P(O)(O)OP(=O)(O)OP(=O)(O)OC[C@H]1O[C@@H](n2cnc3c(O)ncnc32)[C@H](O)[C@@H]1O | – | – | – | – | Ratio EC50 [10]: 13
12 | O=c1ccn([C@@H]2O[C@H](COP(=O)(O)OP(=O)(O)OP(=O)(O)OP(=O)(O)Oc3cccc(Cl)c3)[C@@H](O)[C@H]2O)c(=O)[nH]1 | – | 840 nM | – | 3690 nM | Activity [1]: inactive
13 | O=c1ccn([C@@H]2O[C@H](COP(=O)(O)OP(=O)(O)C(Cl)(Cl)P(=O)(O)O)[C@@H](O)[C@H]2O)c(=O)[nH]1 | < 50% | 9600 nM | – | – | Activity [1]: inactive
14 | O=c1ccn([C@@H]2O[C@H](COP(=O)(O)OP(=O)(O)OP(=O)(O)OP(=O)(O)Oc3ccc(Cl)cc3)[C@@H](O)[C@H]2O)c(=O)[nH]1 | – | 6600 nM | – | – | –
15 | O=c1ccn([C@@H]2O[C@H](COP(=O)(O)OP(=O)(O)OP(=O)(O)OP(=O)(O)O[C@H]3O[C@H](CO)[C@@H](O)[C@H](O)[C@H]3O)[C@@H](O)[C@H]2O)c(=O)[nH]1 | – | – | – | – | Ratio EC50 [11]: 7; Ratio EC50 [12]: 26
16 | [N-]=[N+]=N[C@@H]1[C@H](O)[C@@H](COP(=O)(O)OP(=O)(O)OP(=O)(O)O)O[C@H]1n1ccc(=O)[nH]c1=O | – | – | – | – | EC50 [13]: 5 µM
17 | COc1cccc(OP(=O)(O)OP(=O)(O)OP(=O)(O)OP(=O)(O)OC[C@H]2O[C@@H](n3ccc(=O)[nH]c3=O)[C@H](O)[C@@H]2O)c1 | < 50% | – | – | – | Activity [6]: < 50%; Activity [1]: inactive
18 | O=c1ccn([C@@H]2O[C@H](COP(=O)(O)OP(=O)(O)OP(=O)(O)OP(=O)(O)O[C@H]3O[C@H](CO)[C@@H](O)[C@H](O)[C@@H]3O)[C@@H](O)[C@H]2O)c(=O)[nH]1 | – | 3720 nM | 4480 nM | 12100 nM | –
19 | O=c1ccn([C@@H]2O[C@H](COP(=O)(O)OP(=O)(O)OP(=O)(O)OP(=O)(O)Oc3ccc([N+](=O)[O-])cc3)[C@@H](O)[C@H]2O)c(=O)[nH]1 | < 50% | 4850 nM | – | – | Activity [1]: < 50%

More lines, main results first:

Row | Activity [2] | EC50 [3] | EC50 [4] | EC50 [5] | SMILES | also measured
20 | – | 500 nM | 310 nM | 1440 nM | CONc1ccn([C@@H]2O[C@H](COP(=O)(O)OP(=O)(O)OP(=O)(O)OP(=O)(O)O[C@H]3O[C@H](CO)[C@@H](O)[C@H](F)[C@H]3O)[C@@H](O)[C@H]2O)c(=O)n1 | –
21 | – | 2640 nM | 670 nM | 7510 nM | O=c1[nH]/c(=N\OCc2ccccc2)ccn1[C@@H]1O[C@H](COP(=O)(O)OP(=O)(O)OP(=O)(O)OP(=O)(O)O[C@H]2O[C@H](CO)[C@@H](O)[C@H](F)[C@H]2O)[C@@H](O)[C@H]1O | –
22 | – | 1890 nM | 910 nM | 5460 nM | CC(=O)N[C@H]1[C@@H](OP(=O)(O)OP(=O)(O)OP(=O)(O)OP(=O)(O)OC[C@H]2O[C@@H](n3ccc(=O)[nH]c3=O)[C@H](O)[C@@H]2O)O[C@H](CO)[C@@H](O)[C@@H]1O | –
23 | – | 2770 nM | 620 nM | 4900 nM | O=c1ccn([C@@H]2O[C@H](COP(=O)(O)OP(=O)(O)OP(=O)(O)OP(=O)(O)O[C@H]3OC[C@@H](O)[C@H](O)[C@H]3O)[C@@H](O)[C@H]2O)c(=O)[nH]1 | –
24 | – | 640 nM | 23 nM | 740 nM | O=c1nc(NOCCCc2ccccc2)ccn1[C@@H]1O[C@H](COP(=O)(O)OP(=O)(O)OP(=O)(O)O)[C@@H](O)[C@H]1O | –
25 | – | 620 nM | 220 nM | 1640 nM | O=c1ccn([C@@H]2O[C@H](COP(=O)(O)OP(=O)(O)OP(=O)(O)OP(=O)(O)O[C@H]3O[C@H](CO)[C@@H](F)[C@H](O)[C@H]3O)[C@@H](O)[C@H]2O)c(=O)[nH]1 | –
26 | < 50% | – | – | – | COc1ccc(OP(=O)(O)OP(=O)(O)OP(=O)(O)OP(=O)(O)OC[C@H]2O[C@@H](n3ccc(=O)[nH]c3=O)[C@H](O)[C@@H]2O)cc1 | Activity [6]: < 50%; Activity [1]: < 50%
27 | < 50% | – | – | – | CC(C)(C)O/N=c1/ccn([C@@H]2O[C@H](COP(=O)(O)OP(=O)(O)OP(=O)(O)O)[C@@H](O)[C@H]2O)c(=O)[nH]1 | –
28 | – | 490 nM | 227 nM | 1650 nM | O=C(O)[C@H]1O[C@H](OP(=O)(O)OP(=O)(O)OP(=O)(O)OP(=O)(O)OC[C@H]2O[C@@H](n3ccc(=O)[nH]c3=O)[C@H](O)[C@@H]2O)[C@H](O)[C@@H](O)[C@@H]1O | –
29 | – | 770 nM | 183 nM | 1170 nM | O=c1ccn([C@@H]2O[C@H](COP(=O)(O)OP(=O)(O)OP(=O)(O)OP(=O)(O)O[C@H]3O[C@H](CO)[C@@H](O)[C@@H](O)[C@H]3O)[C@@H](O)[C@H]2O)c(=O)[nH]1 | –
30 | – | 710 nM | 62 nM | 950 nM | O=c1ccn([C@@H]2O[C@H](COP(=O)(O)OP(=O)(O)OP(=O)(O)OP(=O)(O)O[C@H]3O[C@H](CO)[C@@H](O)[C@H](F)[C@H]3O)[C@@H](O)[C@H]2O)c(=O)[nH]1 | Ratio EC50 [7]: 11.5; Ratio EC50 [8]: 15.3
31 | – | 1500 nM | 2110 nM | – | CC(C)(C)ONc1ccn([C@@H]2O[C@H](COP(=O)(O)OP(=O)(O)OP(=O)(O)O)[C@@H](O)[C@H]2O)c(=O)n1 | –
32 | < 50% | – | – | – | O=c1ccn([C@@H]2O[C@H](COP(=O)(O)OP(=O)(O)OP(=O)(O)OP(=O)(O)O[C@H]3O[C@H](CO)[C@@H](O)[C@H](O)[C@H]3F)[C@@H](O)[C@H]2O)c(=O)[nH]1 | Activity [6]: < 50%; Activity [1]: < 50%
